Here are results for 5 molecules from ChEMBL document CHEMBL1149822, “Synthesis, antimicrobial and anti-inflammatory activities of some 1,2,4-triazolo[3,4-b][1,3,4]thiadiazoles and 1,2,4-triazolo[3,4-b][1,3,4]thiadiazines bearing trichlorophenyl moiety” (2008).

The structures appear in SMILES notation. Values after ≈ are worked out from the molar mass of the structure shown.

Common to all, as to type: functional
For test [1], the system named is Aspergillus fumigatus. Nature of the test: Antifungal activity against Aspergillus fumigatus NCIM 902 at […] ug/ml after 3 to 4 days. Conditions: read-out: IZ.
Test [2] concerns Talaromyces marneffei. Description: Antifungal activity against Penicillium marneffei at […] ug/ml after 3 to 4 days. Conditions: read-out: IZ.
Test [3] deals with Aspergillus flavus. Nature of the test: Antifungal activity against Aspergillus flavus NCIM 524 at […] ug/ml after 3 to 4 days. Conditions: read-out: IZ.
The test system of test [4] is Staphylococcus aureus. Nature of the test: Antibacterial activity against Staphylococcus aureus ATTC 25923 at […] ug/ml after 3 to 4 days. Conditions: read-out: IZ.
Test [5] concerns Escherichia coli. Nature of the test: Antibacterial activity against Escherichia coli ATTC 25922 after 16 to 18 hrs by serial plate dilution method. Conditions: ATCC25922. Summed up: (§1)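 Serial dilutions were made in Mueller-Hinton broth in tubes, adjusted to […] with phosphate buffer, and inoculated with a standardized bacterial suspension. Tubes were incubated at 37 °C for 16–18 h. MIC was taken as the lowest concentration with no visible growth.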

For test [6], the system named is Aspergillus fumigatus. Description: Antifungal activity against Aspergillus fumigatus NCIM 902 by serial plate dilution method.
The test system of test [7] is Pseudomonas aeruginosa. Nature of the test: Antibacterial activity against Pseudomonas aeruginosa ATTC 27853 after 16 to 18 hrs by serial plate dilution method. Conditions: ATCC27853. In short, it runs like this: as §1
Test [8] concerns Klebsiella pneumoniae. Description: Antibacterial activity against Klebsiella pneumoniae after 16 to 18 hrs by serial plate dilution method. In short, it runs like this: as §1
Test [9] deals with Staphylococcus aureus. Description: Antibacterial activity against Staphylococcus aureus ATTC 25923 after 16 to 18 hrs by serial plate dilution method. In short, it runs like this:
as §1

Test [10] has as its system Aspergillus flavus. Nature of the test: Antifungal activity against Aspergillus flavus NCIM 524 by serial plate dilution method. In short, it runs like this: (§2)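 Agar of peptone 1 g, D-glucose 4 g and agar 2 g per 100 mL water, pH 5.7, was lawned with a fungal spore suspension in normal saline. The excess was decanted and plates were dried at 37 °C for 1 h. Wells were punched and compounds in DMSO were added, with a DMSO control. Plates were run in triplicate at 37 °C for 3–4 days, and the inhibition zone diameter was measured.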

In test [11] the test system is Escherichia coli. Description: microbe, parasite or virus in culture. Conditions: ATCC25922, read-out: IZ.
Test [12] has as its system Klebsiella pneumoniae. Nature of the test: microbe, parasite or virus in culture. Conditions: read-out: IZ.
Test [13] relates to Talaromyces marneffei. Description: Antifungal activity against Penicillium marneffei by serial plate dilution method. In short, it runs like this:
as §2

Test [14] has as its system Trichophyton mentagrophytes. Nature of the test: Antifungal activity against Trichophyton mentagrophytes by serial plate dilution method.
The subject of test [15] is Pseudomonas aeruginosa. Description: Antibacterial activity against Pseudomonas aeruginosa ATTC 27853 at 12 ug/ml after 3 to 4 days. Conditions: ATCC27853, read-out: IZ. In short, it runs like this:
(§3)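 Agar well diffusion. Plates were seeded with a bacterial suspension, the excess was decanted and plates were dried at 37 °C for 1 h. Wells were punched and compounds in DMSO were added, with DMSO wells as control. Plates were run in triplicate at 37 °C for 3–4 days and zones of inhibition were scored.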

The next test deals with Rattus norvegicus. Description: Antiinflammatory activity against carrageenan-induced paw oedema in albino rat at 50 mg/kg, po relative to control. Summed up: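 Albino rats of 180–250 g were fasted 18 h and placed in groups of six. Samples were suspended in 2% w/v acacia mucilage, and the vehicle group served as control. 30 min after dosing, carrageenan (1 mg mL⁻¹, 0.1 mL) was injected subcutaneously into the right hind paw. Paw volume was measured immediately and at 3 h, and % oedema inhibition was calculated versus vehicle controls.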

The test system of test [16] is Trichophyton mentagrophytes. Nature of the test: Antifungal activity against Trichophyton mentagrophytes at […] ug/ml after 3 to 4 days. The note with it: read-out: IZ.
The subject of test [17] is Aspergillus fumigatus. Description: Antifungal activity against Aspergillus fumigatus NCIM 902 at 12 ug/ml after 3 to 4 days. Conditions: read-out: IZ. In short, it runs like this:
as §2

Test [18] concerns Talaromyces marneffei. Nature of the test: Antifungal activity against Penicillium marneffei at 12 ug/ml after 3 to 4 days. The note with it: read-out: IZ. Summed up:
as §2

In test [19] the test system is Pseudomonas aeruginosa. Nature of the test: microbe, parasite or virus in culture. Conditions: ATCC27853, read-out: IZ.
Test [20] concerns Klebsiella pneumoniae. Description: Antibacterial activity against Klebsiella pneumoniae at 12 ug/ml after 3 to 4 days. Conditions: read-out: IZ. Summed up: as §3
In test [21] the test system is Aspergillus flavus. Description: Antifungal activity against Aspergillus flavus NCIM 524 at 25 ug/ml after 3 to 4 days. Conditions: read-out: IZ. In short, it runs like this:
as §2

For test [22], the system named is Escherichia coli. Nature of the test: Antibacterial activity against Escherichia coli ATTC 25922 at 12 ug/ml after 3 to 4 days. The note with it: ATCC25922, read-out: IZ. Summed up: as §3
Test [23] relates to Staphylococcus aureus. Nature of the test: Antibacterial activity against Staphylococcus aureus ATTC 25923 at 12 ug/ml after 3 to 4 days. Conditions: read-out: IZ. In short, it runs like this:
as §3

The subject of test [24] is Pseudomonas aeruginosa. Nature of the test: Antibacterial activity against Pseudomonas aeruginosa ATTC 27853 at 25 ug/ml after 3 to 4 days. The note with it: ATCC27853, read-out: IZ. In short, it runs like this: as §3
The test system of test [25] is Trichophyton mentagrophytes. Nature of the test: Antifungal activity against Trichophyton mentagrophytes at 25 ug/ml after 3 to 4 days. The note with it: read-out: IZ. Summed up: as §2
Test [26] concerns Klebsiella pneumoniae. Nature of the test: Antibacterial activity against Klebsiella pneumoniae at 25 ug/ml after 3 to 4 days. The note with it: read-out: IZ. In short, it runs like this: as §3
Test [27] concerns Trichophyton mentagrophytes. Nature of the test: Antifungal activity against Trichophyton mentagrophytes at 12 ug/ml after 3 to 4 days. The note with it: read-out: IZ. Summed up:
as §2

The test system of test [28] is Aspergillus flavus. Description: Antifungal activity against Aspergillus flavus NCIM 524 at 12 ug/ml after 3 to 4 days. The note with it: read-out: IZ. Summed up:
as §2

Consider `Clc1cc(Cl)c(Cl)c(-c2nnc3sc(-c4cccc5ncccc45)nn23)c1`, for which the zone of inhibition at 6.25 µg/mL in the test with Aspergillus fumigatus [1], in the test with Talaromyces marneffei [2], in the test with Aspergillus flavus [3], in the test on Staphylococcus aureus [4], in the test with Escherichia coli [11] and in the test on Klebsiella pneumoniae [12] was 16 mm each time. In addition, the zone of inhibition at 6.25 µg/mL in test [16] was determined as 16 mm. The minimal inhibitory concentration (MIC) is 6.25 µg/mL (≈ 14.4 µM) against Escherichia coli [5]; 6.25 µg/mL (≈ 14.4 µM) in the test with Aspergillus fumigatus [6]; 12 µg/mL (≈ 27.7 µM) with Pseudomonas aeruginosa [7]; 6.25 µg/mL (≈ 14.4 µM) against Klebsiella pneumoniae [8]; 6.25 µg/mL (≈ 14.4 µM) against Staphylococcus aureus [9]; 6.25 µg/mL (≈ 14.4 µM) in the test on Aspergillus flavus [10]. Further, the MIC (in the test on Talaromyces marneffei [13]; in test [14]) was 6.25 µg/mL (≈ 14.4 µM) in each case. In the test on Pseudomonas aeruginosa [15], the zone of inhibition at 12 µg/mL is 11 mm. The molecule also returned an inhibition in vivo at 50 mg/kg in the test on Rattus norvegicus of 9.67%.
For the molecule `Clc1cc(Cl)c(Cl)c(-c2nnc3sc(-c4ccccc4)nn23)c1`, the zone of inhibition at 6.25 µg/mL (in the test with Aspergillus flavus [3]; with Staphylococcus aureus [4]; in the test on Pseudomonas aeruginosa [19]; in the test with Escherichia coli [11]; in test [16]) was 16 mm in each case. The zone of inhibition at 12 µg/mL in the test on Aspergillus fumigatus [17], in the test on Talaromyces marneffei [18] and in the test with Klebsiella pneumoniae [20] was 11 mm each time. Also, the minimal inhibitory concentration (MIC) against Escherichia coli [5] was 6.25 µg/mL (≈ 16.4 µM); against Aspergillus fumigatus [6], 12 µg/mL (≈ 31.4 µM); against Pseudomonas aeruginosa [7] it was 6.25 µg/mL (≈ 16.4 µM); with Klebsiella pneumoniae [8] it was 12 µg/mL (≈ 31.4 µM); with Staphylococcus aureus [9], 6.25 µg/mL (≈ 16.4 µM); in the test on Aspergillus flavus [10], 6.25 µg/mL (≈ 16.4 µM). The MIC against Talaromyces marneffei [13] turned out to be 12 µg/mL (≈ 31.4 µM); in test [14], 6.25 µg/mL (≈ 16.4 µM). Testing at 50 mg/kg in the test on Rattus norvegicus gave an inhibition in vivo of 16.1%.
On to `Clc1cc(Cl)c(Cl)c(-c2nnc3sc(-c4cccc5cnccc45)nn23)c1`, for which the zone of inhibition at 6.25 µg/mL in the test on Aspergillus fumigatus [1] and in the test with Talaromyces marneffei [2] was 16 mm throughout. The zone of inhibition at 25 µg/mL (in the test on Aspergillus flavus [21]; in the test with Pseudomonas aeruginosa [24]; in [25]; with Klebsiella pneumoniae [26]) was under 10 mm in each case. Also, the zone of inhibition at 12 µg/mL in the test on Escherichia coli [22] and in the test with Staphylococcus aureus [23] was 11 mm each time. In addition, the MIC was 12 µg/mL (≈ 27.7 µM) against Escherichia coli [5]; 6.25 µg/mL (≈ 14.4 µM) with Aspergillus fumigatus [6]; 25 µg/mL (≈ 57.8 µM) with Pseudomonas aeruginosa [7]; 25 µg/mL (≈ 57.8 µM) in the test with Klebsiella pneumoniae [8]; 12 µg/mL (≈ 27.7 µM) against Staphylococcus aureus [9]; 25 µg/mL (≈ 57.8 µM) in the test with Aspergillus flavus [10]. Besides, the results for the MIC (with Talaromyces marneffei [13]; in [14]) were 6.25 µg/mL (≈ 14.4 µM) and 25 µg/mL (≈ 57.8 µM), respectively. Further, in the test on Rattus norvegicus, testing at 50 mg/kg gave an inhibition in vivo of 22.6%.
Regarding `Cc1ccc(-c2nn3c(-c4cc(Cl)cc(Cl)c4Cl)nnc3s2)cc1`, the zone of inhibition at 6.25 µg/mL in the test with Aspergillus fumigatus [1], with Talaromyces marneffei [2], in the test with Pseudomonas aeruginosa [19] and in the test on Klebsiella pneumoniae [12] was 16 mm each time. Besides, the zone of inhibition at 12 µg/mL (in [27]; in the test on Aspergillus flavus [28]; in the test with Escherichia coli [22]; in the test with Staphylococcus aureus [23]) was 11 mm throughout. Further, the MIC in the test with Escherichia coli [5] was determined as 12 µg/mL (≈ 30.3 µM); against Aspergillus fumigatus [6], 6.25 µg/mL (≈ 15.8 µM); in the test with Pseudomonas aeruginosa [7], 6.25 µg/mL (≈ 15.8 µM); with Klebsiella pneumoniae [8] it was 6.25 µg/mL (≈ 15.8 µM); against Staphylococcus aureus [9], 12 µg/mL (≈ 30.3 µM); against Aspergillus flavus [10] it was 12 µg/mL (≈ 30.3 µM). Moreover, the results for the MIC (in the test on Talaromyces marneffei [13]; in test [14]) were 6.25 µg/mL (≈ 15.8 µM) and 12 µg/mL (≈ 30.3 µM), respectively. This molecule also came in with an inhibition in vivo at 50 mg/kg with Rattus norvegicus of 22.6%.
With `Cc1ccc(C2=Nn3c(nnc3-c3cc(Cl)cc(Cl)c3Cl)SC2)cc1`, the zone of inhibition at 6.25 µg/mL (in the test with Aspergillus fumigatus [1]; with Talaromyces marneffei [2]; with Aspergillus flavus [3]; in the test on Staphylococcus aureus [4]; with Escherichia coli [11]; in test [16]) was 16 mm throughout. In addition, the MIC in the test on Escherichia coli [5] is 6.25 µg/mL (≈ 15.3 µM); against Aspergillus fumigatus [6], 6.25 µg/mL (≈ 15.3 µM); with Pseudomonas aeruginosa [7], 12 µg/mL (≈ 29.3 µM); against Klebsiella pneumoniae [8] it was 12 µg/mL (≈ 29.3 µM); in the test on Staphylococcus aureus [9] it was 6.25 µg/mL (≈ 15.3 µM); against Aspergillus flavus [10] it was 6.25 µg/mL (≈ 15.3 µM). Moreover, the MIC (in the test with Talaromyces marneffei [13]; in test [14]) was 6.25 µg/mL (≈ 15.3 µM) each time. The zone of inhibition at 12 µg/mL with Pseudomonas aeruginosa [15] and in the test with Klebsiella pneumoniae [20] was 11 mm throughout. In addition, in the test with Rattus norvegicus, the inhibition in vivo at 50 mg/kg turned out to be 19.4%.
